Assay outcomes as filed in PubChem BioAssay.
Pf Dd2 growth: blocks growth of Plasmodium falciparum Dd2 parasites; P. falciparum Dd2 growth, SYBR Green, 72 h; stronger effect = lower value; activity change, % at 10 µM; hit rate 2.3% among 94,000; AID 1159554; in the data active = activity change below about -80%; inconclusive = no clear call, values can overlap the other calls
T cruzi growth-1: blocks T. cruzi growth in NIH3T3 culture. AID 624255. inhibition, % at 8.34 µM. hit rate 5.9% among 77,000. T. cruzi beta-gal in NIH3T3, GalScreen luminescence, 90 h;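 active = mean inhibition above about 93%, with at least 55% of replicates each passing it, limit read from the data, passing the limit was not always enough; inconclusive = only one of those two conditions holds; inactive = neither condition holds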
GASC1 inh: blocks human GASC-1 (KDM4C) demethylase activity | hit rate 0.15% among 96,000 | AID 720574 | GST-KDM4C 2-372, H3K9me3 peptide, LANCE TR-FRET | Q9H3R0 | inhibition, % at 12.5 µM;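 active = mean replicate inhibition above about 25%, with at least 55% of replicates also reaching it, limit read from the data, passing the limit was not always enough; inconclusive = only one of those two conditions met; inactive = neither condition met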
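Assay system: GST-GASC-1 enzyme fragment 2-372 | Amount: 10 nM enzyme | Medium: HEPES buffer, pH 7.5, plus ascorbate | Reagent: H3K9me3 peptide substrate, Fe(II), 2-oxoglutarate | Doses: Single-point compound screen | Incubation: 30 min demethylation and 1 h detection at room temperature | Measured by: LANCE TR-FRET, excitation 340 nm, emissions 618 and 671 nm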
IDH1 mut inh: blocks human IDH1 R132H reductase activity. O75874. diaphorase/resazurin fluorescence, 60 min. inhibition, % at 10 µM. hit rate 0.18% among 70,000. AID 624101; in the data active = inhibition above about 34%; inconclusive = no clear call, values can overlap the other calls; inactive = below about 11%;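 also: 0% = DMSO and 100% = no enzyme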
Target sequence (O75874 whole entry R132H): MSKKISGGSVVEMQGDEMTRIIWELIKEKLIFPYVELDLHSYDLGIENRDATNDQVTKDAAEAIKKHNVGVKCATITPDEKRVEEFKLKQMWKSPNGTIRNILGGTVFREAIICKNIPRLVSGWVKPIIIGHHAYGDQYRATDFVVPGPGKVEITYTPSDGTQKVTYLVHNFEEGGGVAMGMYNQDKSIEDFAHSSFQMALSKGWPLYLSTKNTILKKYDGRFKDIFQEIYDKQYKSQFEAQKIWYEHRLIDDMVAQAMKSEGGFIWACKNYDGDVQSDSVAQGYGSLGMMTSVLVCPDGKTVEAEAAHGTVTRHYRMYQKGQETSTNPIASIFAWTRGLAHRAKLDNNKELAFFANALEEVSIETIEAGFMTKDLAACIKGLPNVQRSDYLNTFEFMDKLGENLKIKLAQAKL
T cruzi growth-2: blocks T. cruzi growth in NIH3T3 host cells | hit rate 72% among 5,600 | inhibition, % at 8.35 µM | T. cruzi beta-gal in NIH3T3, GalScreen luminescence, 90 h | shares compounds with T cruzi growth-1;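 active = mean replicate inhibition above about 95% and at least 55% of replicates individually reaching it, limit read from the data; inconclusive = only one of the two criteria is met; inactive = neither criterion is met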
T cruzi growth-3: blocks T. cruzi growth in NIH3T3 host cells | shares compounds with T cruzi growth-1 | T. cruzi beta-gal in NIH3T3, GalScreen luminescence, 90 h | inhibition, % at 2.09 µM | hit rate 21% among 5,600 | AID 651740;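 active = mean inhibition above about 95%, with at least 55% of replicates also reaching it, limit read from the data; inconclusive = meets just one of the two conditions; inactive = meets neither condition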;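 also: plate controls were neutral control median for no effect and positive control median for full effect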
NIH3T3 tox: cytotoxicity in mouse NIH/3T3 fibroblasts; cytotoxicity (signal decrease), % at 8.35 µM; AID 651742; hit rate 14% among 5,600; shares compounds with T cruzi growth-1; NIH/3T3 viability, CellTiter-Glo ATP luminescence, 90 h;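 active = mean signal decrease across replicates above about 35% based on untreated-well scatter, with enough replicates individually passing, limit read from the data; inconclusive = no rule stated though some were filed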;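 also: 0% = median of neutral control wells and 100% = median of positive control wells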
3T3 cytotox 2: NIH/3T3 (mouse) viability loss; shares compounds with T cruzi growth-1; NIH/3T3 viability, CellTiter-Glo ATP luminescence, 90 h; inhibition, % at 24.9 µM; hit rate 56% among 5,600;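 active = mean loss of cell viability signal at or above a set limit, and enough replicates individually reaching it; inconclusive = meets only the mean limit or only the replicate share; inactive = meets neither condition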;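 also: 0% = median of neutral control wells and 100% = median of positive control wells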
Active calls of the source: *; ? = inconclusive; · = not tested or not shown. Sampled rows, rich in hits. Any-hit rate of the full collection: about 5.8%.

SMILES	Pf Dd2 growth	T cruzi growth-1	GASC1 inh	IDH1 mut inh	T cruzi growth-2	T cruzi growth-3	NIH3T3 tox	3T3 cytotox 2
N#Cc1cccc(-c2ccc3c(c2)[C@@H]2[C@@H](CCN2S(=O)(=O)c2ccccc2F)[C@H](CO)N3)c1	23	108*	-3	·	106*	87	46*	92*
COc1cccc(C(=O)c2oc3ccccc3c2NC(=O)COc2ccccc2)c1	·	·	·	-1	·	·	·	·
COc1ccc(-c2ccc3c(c2)O[C@H](CN(C)C(C)=O)[C@@H](C)CN([C@@H](C)CO)S3(=O)=O)cc1	0	50	9	0	·	·	·	·
CC(C)CC#Cc1ccc2c(c1)O[C@H](CN(C)C(=O)Nc1ccccc1F)[C@H](C)CN([C@H](C)CO)S2(=O)=O	-41	85	-2	-5	·	·	·	·
C[C@@H]1CCCCO[C@H](CN(C)Cc2ccccc2)[C@@H](C)CN([C@@H](C)CO)C(=O)c2cc(NC(=O)c3ccncc3)ccc2O1	-13	98*	-1	3	16	-36	-18	-25
COc1cccc(S(=O)(=O)N(C)C[C@@H]2Oc3ncc(C#CC(C)C)cc3C(=O)N([C@H](C)CO)C[C@@H]2C)c1	-19	96*	-1	-4	84	19	15	52*
COc1cccc(NC(=O)N2[C@H](CO)[C@H](c3ccccc3)[C@@H]2CNC(C)C)c1	-28	115*	-1	·	91	27	1	-6
CCCN(C)C[C@@H]1Oc2ncc(-c3ccccc3)cc2C(=O)N([C@@H](C)CO)C[C@@H]1C	27	·	·	0	·	·	·	·
COCC(=O)N1CC(=O)N2[C@H](CO)[C@@H](c3ccc(C#CCc4ccccc4)cc3)[C@H]2C1	-42	·	-1	·	·	·	·	·
CC(C)CC#Cc1ccc([C@H]2[C@@H](CO)N3CCCCN(C(=O)Nc4ccccc4)C[C@H]23)cc1	-23	37	-1	·	·	·	·	·
CC(C)C#Cc1ccc([C@@H]2[C@@H](CO)N3CCCCN(C(=O)c4ccc5c(c4)OCO5)C[C@@H]23)cc1	-6	84	0	·	·	·	·	·
COc1ccc(NC(=O)Nc2ccc3c(c2)C(=O)N([C@H](C)CO)C[C@H](C)[C@H](CN(C)Cc2ccccc2)OCCCC[C@H](C)O3)cc1	19	92	-1	·	·	·	·	·
Cc1ccc(S(=O)(=O)Nc2ccc3c(c2)CC(=O)N([C@H](C)CO)C[C@H](C)[C@@H](CN(C)Cc2ccc4c(c2)OCO4)O3)cc1	-60	106*	4	0	104*	99*	-32	25*
C[C@@H]1CN([C@@H](C)CO)C(=O)c2cc(NC(=O)Nc3ccc4c(c3)OCO4)ccc2O[C@@H](C)CCCCO[C@@H]1CN(C)Cc1ccc2c(c1)OCO2	?	·	0	-1	·	·	·	·
CCC(=O)N1C[C@H]2[C@@H](c3ccccc31)[C@@H](CO)N2C(=O)CC	-21	60	-1	·	·	·	·	·
O=C(C[C@@H]1C[C@H]2c3cc(NS(=O)(=O)c4ccc(F)cc4)ccc3O[C@H]2[C@H](CO)O1)NCc1ccccc1	-2	-76	-3	0	·	·	·	·
O=C(Nc1cc(Cl)cc(Cl)c1)N[C@H]1CC[C@H](CCNS(=O)(=O)c2cccc(F)c2)O[C@@H]1CO	3	112*	0	0	108*	7	16	97*
OC[C@H]1[C@H](c2ccc(-c3ccccc3F)cc2)[C@H]2CN(Cc3cccnc3)CCCCN21	14	72	0	·	·	·	·	·
COC(=O)C[C@H]1CC[C@@H]2[C@H](COc3ccc(NC(=O)Nc4ccc(C)cc4)cc3C(=O)N2C)O1	7	24	2	·	·	·	·	·
C[C@@H]1CN([C@H](C)CO)C(=O)c2cccc(NC(=O)Nc3ccc(C(F)(F)F)cc3)c2O[C@H]1CN(C)Cc1ccc(C(F)(F)F)cc1	32	62	1	-5	·	·	·	·
O=C(CCCN1C(=O)c2cccc3cccc(c23)C1=O)Nc1ccccc1C(F)(F)F	·	·	·	0	·	·	·	·
C[C@@H]1CN([C@H](C)CO)C(=O)c2cc(C3=CCCC3)cnc2O[C@H]1CN(C)C(=O)c1ccccn1	-16	·	0	·	·	·	·	·
O=C(C[C@H]1CC[C@@H]2[C@H](COC[C@@H](O)CN2S(=O)(=O)c2cccc(F)c2)O1)Nc1ccc(-c2ccccc2)cc1	-32	96*	-2	·	103*	60	50*	101*
OC[C@@H]1[C@@H](c2ccc(-c3ccccc3F)cc2)[C@@H]2CN(Cc3ccncc3)CCCCN12	7	75	3	·	·	·	·	·
N#Cc1cccc(-c2ccc3c(c2)[C@@H]2[C@@H](CCN2C(=O)c2ccc4c(c2)OCO4)[C@H](CO)N3)c1	-17	?	1	·	97*	73	30	48*
SMILES	Pf Dd2 growth	T cruzi growth-1	GASC1 inh	IDH1 mut inh	T cruzi growth-2	T cruzi growth-3	NIH3T3 tox	3T3 cytotox 2
C[C@@H]1CCCCO[C@@H](CN(C)C(=O)Nc2ccc(F)cc2)[C@H](C)CN([C@@H](C)CO)C(=O)c2cc(NC(=O)Nc3ccc(C(F)(F)F)cc3)ccc2O1	17	95*	0	·	105*	104*	-7	-31
C[C@H]1CCCCO[C@H](CN(C)C(=O)CCC(F)(F)F)[C@@H](C)CN([C@@H](C)CO)C(=O)c2cc(NS(=O)(=O)c3ccc(Cl)cc3)ccc2O1	-45	75	-1	·	·	·	·	·
C[C@@H]1CN([C@@H](C)CO)C(=O)c2cc(NC(=O)Cc3cn(C)c4ccccc34)ccc2O[C@H]1CN(C)S(=O)(=O)c1cccs1	-32	54	8	·	·	·	·	·
N#C[C@@H]1[C@@H](c2ccc(C3=CCCCC3)cc2)[C@H](CO)N1C(=O)NC1CCCCC1	-28	98*	-1	·	103*	67	-10	87*
C[C@@H]1CN([C@@H](C)CO)C(=O)Cc2cc(NS(=O)(=O)c3ccccc3)ccc2O[C@@H]1CN(C)Cc1ccncc1	8	36	1	·	·	·	·	·
CCCC#Cc1ccc([C@H]2[C@@H](CO)N3CCCCN(S(=O)(=O)c4ccccc4C)C[C@@H]23)cc1	-73	108*	14	·	100*	94	3	-4
CCC(=O)N1CC[C@H]2[C@H](CO)Nc3ccc(-c4ccc(C(=O)N(C)C)cc4)cc3[C@H]21	11	107*	-1	·	104*	49	-22	-9
C[C@@H]1CN([C@@H](C)CO)C(=O)c2cc(NS(=O)(=O)c3cccs3)ccc2O[C@H]1CN(C)Cc1ccc(C(=O)Nc2ccccc2N)cc1	-57	108*	0	0	97*	63	4	5
COc1ccc(C#Cc2ccc3c(c2)[C@@H]2[C@@H](CCN2C(=O)C2CC2)[C@@H](CO)N3)cc1	-48	109*	-2	·	110*	34	20	46*
O=C(C1CC1)N1CCCCN2[C@H](CO)[C@H](c3ccc(-c4cccc(F)c4)cc3)[C@@H]2C1	13	?	0	·	105*	33	25	?
COc1ccc(CN(C)C[C@H]2Oc3ccc(NC(=O)c4ccncc4)cc3CC(=O)N([C@@H](C)CO)C[C@@H]2C)cc1	1	3	1	2	·	·	·	·
